# Assay results: ChEMBL document CHEMBL1629474, “Massive screening yields novel and selective Trypanosoma cruzi triosephosphate isomerase dimer-interface-irreversible inhibitors with anti-trypanosomal activity” (Eur J Med Chem, 2010)
# The source made the active and inactive calls. No rule for the calls is given here.
# Assays:
# [1] = Selectivity for Trypanosoma cruzi triosephosphate isomerase over human triosephosphate isomerase
# [2] = tested on: Trypanosoma cruzi; experiment: Antiparasitic activity against Trypanosoma cruzi T2 epimastigotes assessed as growth inhibition; assay type: functional; conditions: read-out: ID50 (the source's name)
# Outline: (§1)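 Epimastigotes were cultured at 28 °C in BHI-tryptose plus 5% fetal calf serum and seeded at 2×10^6/mL with increasing compound concentrations (from DMSO stock; final DMSO ≤1%). Growth was followed as A590 against untreated controls. ID50 was the concentration halving absorbance relative to controls. Means of two experiments.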
# [3] = tested on: Trypanosoma cruzi; experiment: Antiparasitic activity against Trypanosoma cruzi T2 epimastigotes assessed as growth inhibition at 25 uM after 5 days; assay type: functional; conditions: for inhibition of growth at 25 µM: T2, 120 h, read-out: GI
# Outline: (§2)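 Late-log epimastigotes were grown axenically at 28 °C in BHI-tryptose with 5% fetal calf serum and seeded at 2×10^6/mL in medium containing compound (DMSO stock; final DMSO ≤1%, 1% DMSO control). Growth was read as A590 at day 0 and day 5. Inhibition = {1 − [(Ap − A0p)/(Ac − A0c)]} × 100. Means of two experiments.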
# [4] = target: Triosephosphate isomerase, glycosomal (Trypanosoma cruzi) (UniProt P52270); experiment: Inhibition of Trypanosoma cruzi triosephosphate isomerase at 100 uM after 2 hrs
# Outline: (§3)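 Recombinant E. coli-expressed enzyme, dialyzed into 100 mM triethanolamine/10 mM EDTA pH 7.4, was incubated with compound (DMSO stock) in 100 mM triethanolamine, 10 mM EDTA, pH 7.4, 10% DMSO at 36 °C for 2 h. An aliquot was then assayed for activity (glyceraldehyde 3-phosphate to dihydroxyacetone phosphate, α-glycerol phosphate dehydrogenase-coupled) with 5 ng enzyme. Irreversible inhibition was scored as loss of activity; means of two experiments.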
# [5] = target: Triosephosphate isomerase, glycosomal (Trypanosoma cruzi) (UniProt P52270); experiment: Inhibition of Trypanosoma cruzi triosephosphate isomerase at 400 uM after 2 hrs; outline: as §3
# [6] = target: Triosephosphate isomerase, glycosomal (Trypanosoma cruzi, UniProt P52270); experiment: Inhibition of Trypanosoma cruzi triosephosphate isomerase after 2 hrs; outline: as §3
# [7] = target: Triosephosphate isomerase (Homo sapiens) (UniProt P60174); experiment: Inhibition of human triosephosphate isomerase at 100 uM after 2 hrs; outline: as §3
# [8] = tested on: Trypanosoma cruzi; experiment: Antiparasitic activity against Trypanosoma cruzi Y epimastigotes assessed as growth inhibition at 25 uM after 5 days; assay type: functional; conditions: 120 h, read-out: GI; outline: as §2
# [9] = tested on: Trypanosoma cruzi; experiment: Antiparasitic activity against Trypanosoma cruzi Y epimastigotes assessed as growth inhibition; assay type: functional; conditions: read-out: ID50 (the source's name); outline: as §1
# [10] = tested on: Trypanosoma cruzi; experiment: Antiparasitic activity against Trypanosoma cruzi CLB epimastigotes assessed as growth inhibition at 25 uM after 5 days; assay type: functional; conditions: 120 h, read-out: GI; outline: as §2
# [11] = tested on: Trypanosoma cruzi; experiment: Antiparasitic activity against Trypanosoma cruzi CLB epimastigotes assessed as growth inhibition; assay type: functional; conditions: read-out: ID50 (the source's name); outline: as §1
# Chain of Triosephosphate isomerase, glycosomal (Trypanosoma cruzi) (P52270 whole entry): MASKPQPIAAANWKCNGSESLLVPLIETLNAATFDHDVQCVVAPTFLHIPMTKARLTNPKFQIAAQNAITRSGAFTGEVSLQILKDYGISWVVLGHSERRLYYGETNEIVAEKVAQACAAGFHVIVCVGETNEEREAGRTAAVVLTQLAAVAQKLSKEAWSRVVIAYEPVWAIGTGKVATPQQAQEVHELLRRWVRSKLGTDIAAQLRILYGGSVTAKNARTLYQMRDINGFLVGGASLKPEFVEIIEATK
# Chain of Triosephosphate isomerase, glycosomal (P52270 whole entry): as above
# Chain of Triosephosphate isomerase (Homo sapiens) (P60174 whole entry): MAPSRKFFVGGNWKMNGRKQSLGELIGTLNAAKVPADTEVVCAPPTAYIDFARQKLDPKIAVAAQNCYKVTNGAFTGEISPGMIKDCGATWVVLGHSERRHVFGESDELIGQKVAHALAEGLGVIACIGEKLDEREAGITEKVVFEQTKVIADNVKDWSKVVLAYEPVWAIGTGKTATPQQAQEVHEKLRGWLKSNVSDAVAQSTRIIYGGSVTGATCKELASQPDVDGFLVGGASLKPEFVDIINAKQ
SMILES,Ratio [1],IC50 [2] [µM],inhibition of growth at 25 µM [3] [%],inhibition [4] [%],inhibition [5] [%],Activity [3],IC50 [6] [µM],inhibition [7] [%],inhibition of growth at 25 µM [8] [%],IC50 [9] [µM],inhibition of growth at 25 µM [10] [%],IC50 [11] [µM]
Cc1c(/C=N/NC(N)=S)no[n+]1[O-],> 4,> 25,24.7,56,87,,,,,,,
O=C(Cn1ccnc1[N+](=O)[O-])NCc1ccccc1 [BENZNIDAZOLE],> 4,7.4,,,18,Active,,,,,,
C/C(=C\c1ccc2c(c1)OCO2)[N+](=O)[O-],> 4,5.1,100,55,74,,,,,,,
[O-][n+]1onc(-c2ccccc2)c1CNc1cccc2ccccc12,> 4,> 25,24.7,45,72,,,,,,,
CC1=CC(=N/O)/C(=N\O)C=C1,> 4,25,50,49,85,,,,,,,
[O-][n+]1c2ccc(O)cc2[n+]([O-])c2cc(Cl)c(Cl)cc21,> 4,2.9,100,73,84,,26,0,100,5.5,100,2
O/N=C1C=CC(/C=C/c2ccccc2)=CC/1=N/O,> 4,,,8,77,Active,,,,,100,4.7
O=C1C(=Cc2ccc([N+](=O)[O-])o2)C(=O)N(Cc2ccccc2)S(=O)(=O)N1Cc1ccccc1,> 4,50,20.8,82,82,,13,0,,,,
Cc1ccc(-c2nsc(=O)[nH]2)cc1,,> 25,0,98,95,,3.5,59,,,,
c1ccc(-c2nsc(-c3ccccc3)n2)cc1,> 4,25,50,45,74,,,,,,,
CCOC(=O)c1nc(-c2ccccc2)ns1,> 4,> 25,25,69,87,,,,,,,
O=C1C(=Cc2ccc([N+](=O)[O-])cc2)C(=O)N(Cc2ccccc2)S(=O)(=O)N1Cc1ccccc1,> 4,,,28,74,Active,,,,,,
C/C(=C\c1cccs1)[N+](=O)[O-],> 4,> 25,14.6,53,95,,,,,,,
[O-][n+]1onc2ccc(/C=C/c3ccc4nonc4c3)cc21,> 4,,,13,80,Active,,,,,,
CCCCNC(=O)N/N=C/c1ccc([N+](=O)[O-])o1,> 4,,,17,0,Active,,,,,,
Cc1c(CNc2ccc3ccccc3c2)no[n+]1[O-],> 4,,,0,92,Active,,,,,,
O=c1oc(-c2ccccc2)ns1,> 4,22,59,81,96,,10,0,,,,
O/N=C1/C=CC(C=Cc2ccc(Cl)cc2)=C/C1=N/O,> 4,,,25,73,Active,,,,,100,5
[O-][n+]1onc2ccc(/C=C/c3ccc4c(c3)OCO4)cc21,> 4,,,21,70,Active,,,,,,
NC1=NS(=O)(=O)N=C(N)C1=Cc1ccc([N+](=O)[O-])o1,> 4,50,22.2,99,100,,20,,,,,
Cc1ccc(-c2nsc(S(=O)(=O)c3ccc(C)cc3)n2)cc1,> 4,5,100,57,78,,,,,,,
O=[N+]([O-])c1ccc(/C=N/NC(=S)Nc2ccccc2)s1,> 4,,,25,100,Active,,,,,,
O=c1cc(-c2ccccc2)oc2ccccc12 [FLAVONE],> 4,> 25,19.1,52,83,,,,,,,
NC(=O)N/N=C/c1ccc(OCc2ccc3no[n+]([O-])c3c2)cc1,> 4,,,36,82,Active,,,,,,
C=CCNC(=S)N/N=C\c1ccccc1OCc1ccc2no[n+]([O-])c2c1,> 4,,,45,75,Active,,,,,,
CCOC(=O)c1nc(-c2cc(C(C)(C)C)c(O)c(C(C)(C)C)c2)ns1,> 4,,,65,87,Active,,,,,,
